Reference: ChEMBL document CHEMBL3244231, “Synthesis and identification of the major metabolites of prazosin formed in dog and rat” (J Med Chem, 1977)

How the values were obtained:
[1] = system: Canis familiaris; assay: Antihypertensive activity in anesthetized normotensive mongrel dog assessed as maximum decrease in blood pressure at 1 mg/kg, iv administered at 30 mins intervals; type: functional, Canis lupus familiaris
How it was run: (§1)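 Anesthetized normotensive mongrel dogs each received escalating iv doses of 0.1, 0.4 and 1.0 mg/kg at 30-min intervals. After each interval, the maximum fall in blood pressure (mm) was read against control. Doses refer to the amine salts and are uncorrected; one agent was given as free base. At least two dogs were used per compound, and ranges are reported.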

[2] = system: Canis familiaris; assay: Antihypertensive activity in anesthetized normotensive mongrel dog assessed as maximum decrease in blood pressure at 0.4 mg/kg, iv administered at 30 mins intervals; type: functional, Canis lupus familiaris; how it was run: as §1
[3] = system: Canis familiaris; assay: Antihypertensive activity in anesthetized normotensive mongrel dog assessed as maximum decrease in blood pressure at 0.1 mg/kg, iv administered at 30 mins intervals; type: functional, Canis lupus familiaris; how it was run: as §1
[4] = Drug metabolism in rat assessed as parent compound level in urine; type: ADME; conditions: read-out: Drug excretion
[5] = Drug metabolism in rat assessed as parent compound level in bile; type: ADME; conditions: read-out: Drug excretion
[6] = Drug metabolism in dog assessed as parent compound level in urine; type: ADME, Canis lupus familiaris; conditions: read-out: Drug excretion
[7] = Drug metabolism in dog assessed as parent compound level in bile; type: ADME, Canis lupus familiaris; conditions: read-out: Drug excretion

| Compound | Activity [1] | Activity [2] | Activity [3] | dose excreted [4] | dose excreted [5] | dose excreted [6] | dose excreted [7] |
| --- | --- | --- | --- | --- | --- | --- | --- |
| COc1cc2nc(N3CCN(C(=O)c4ccco4)CC3)nc(N)c2cc1O.O=S(=O)(O)O | 15 mmHg | 10 mmHg |  |  |  |  |  |
| COc1cc2c(N)nc(N3CCN(C(=O)c4ccco4)CC3)nc2cc1O.O=S(=O)(O)O | 18 mmHg | 12 mmHg |  |  |  |  |  |
| COc1cc2nc(N)nc(N)c2cc1OC | 23 mmHg | 3 mmHg | 0 mmHg |  |  |  |  |
| COc1cc2nc(N3CCN(C(=O)c4ccco4)CC3)nc(N)c2cc1OC.Cl [PRAZOSIN HYDROCHLORIDE] | 55 mmHg | 45 mmHg | 20 mmHg | 6% | 6% | 6% | 6% |
